What is called pKi is the Ki on a negative log10 scale, so that one unit is a factor of ten. Low values mean a high Ki, high ones a low Ki. For orientation: pEC50 means the EC50 on a negative log10 scale, so that one unit is a factor of ten. Broadly, the Emax is the greatest response seen or fitted, relative to the assay's reference. As usually defined, the pIC50 is −log10 of the IC50, conventionally taken in molar units.

Consider 24 molecules from ChEMBL document CHEMBL2151002 (J Med Chem, 2012).

The structures appear in SMILES notation. pEC50, pIC50, pKi: −log10 of the molar value. The source made the active and inactive calls. No cut-off for these calls is given here.

Assay [1] addresses D(3) dopamine receptor (Rattus norvegicus, UniProt P19020). Kind of assay: Displacement of [3H]spiroperidol from rat cloned dopamine D3 receptor expressed in HEK293 cells. Format: cell-based. On the technique in general: Displacement assays read how much labelled ligand stays bound in the presence of the test substance.
The subject of assay [2] is Rattus norvegicus. Description: Reversal of reserpine-induced akinesia in Sprague-Dawley rat at 10 umol/kg, sc administered 18 hrs post reserpine challenge measured for 6 hrs. Format: functional, organism-based.
Assay [3] concerns the target D(2) dopamine receptor (Rattus norvegicus, UniProt P61169). Description: Displacement of [3H]spiroperidol from rat cloned dopamine D2L receptor expressed in HEK293 cells. Format: cell-based.
Assay [4] addresses D(3) dopamine receptor (Homo sapiens, UniProt P35462). Kind of assay: Agonist activity at human cloned dopamine D3 receptor expressed in CHO cells by [35S]GTPgammaS binding assay. Format: functional, cell-based.
Assay [5] concerns the target T1, D(2) dopamine receptor (Homo sapiens, UniProt P14416). Description: Agonist activity at human cloned dopamine D2 receptor expressed in CHO cells by [35S]GTPgammaS binding assay relative to dopamine. Format: functional, cell-based. For orientation: GTPγS is a poorly hydrolysed GTP analogue; its binding reports G protein activation.
The test system of assay [6] is Radical scavenging activity. Description: Antioxidant activity assessed as DPPH radical scavenging activity. Format: functional. The method in brief: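 Methanolic compound solutions (20–250 µM) mixed 1:1 with 200 µM methanolic DPPH and shaken at 30 °C for 20 min. Absorbance read at 517 nm. Controls were DPPH plus methanol; methanol alone served as background. % scavenging = (A control − A sample)/A control × 100, giving IC50.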
Background: The DPPH test is a chemical assay of radical scavenging.

The species named for assay [7] is Rattus norvegicus. Description: Selectivity ratio of Ki for rat cloned dopamine D2L receptor to Ki for rat cloned dopamine D3 receptor.
For assay [8], the target named is T1, D(2) dopamine receptor. Description: Agonist activity at human cloned dopamine D2 receptor expressed in CHO cells by [35S]GTPgammaS binding assay. Format: functional, cell-based.
The test system of assay [9] is Rattus norvegicus. Kind of assay: Reversal of reserpine-induced akinesia in Sprague-Dawley rat at 5 umol/kg, sc administered 18 hrs post reserpine challenge measured for 6 hrs. Format: functional, organism-based.

T1 sequence (P14416 whole entry): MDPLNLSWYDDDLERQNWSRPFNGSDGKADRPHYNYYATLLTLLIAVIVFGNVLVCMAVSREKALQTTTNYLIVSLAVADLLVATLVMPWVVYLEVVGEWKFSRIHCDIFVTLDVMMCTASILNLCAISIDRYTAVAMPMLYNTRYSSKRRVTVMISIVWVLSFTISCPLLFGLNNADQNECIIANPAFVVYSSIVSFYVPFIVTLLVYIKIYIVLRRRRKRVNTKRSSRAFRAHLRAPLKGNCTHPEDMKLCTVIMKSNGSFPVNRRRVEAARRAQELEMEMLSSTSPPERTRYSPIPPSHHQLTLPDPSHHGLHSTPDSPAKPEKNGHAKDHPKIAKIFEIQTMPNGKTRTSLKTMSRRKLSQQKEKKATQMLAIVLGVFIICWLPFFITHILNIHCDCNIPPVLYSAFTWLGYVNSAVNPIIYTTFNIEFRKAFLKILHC
Chain of D(2) dopamine receptor (Rattus norvegicus, UniProt P61169) (P61169 whole entry): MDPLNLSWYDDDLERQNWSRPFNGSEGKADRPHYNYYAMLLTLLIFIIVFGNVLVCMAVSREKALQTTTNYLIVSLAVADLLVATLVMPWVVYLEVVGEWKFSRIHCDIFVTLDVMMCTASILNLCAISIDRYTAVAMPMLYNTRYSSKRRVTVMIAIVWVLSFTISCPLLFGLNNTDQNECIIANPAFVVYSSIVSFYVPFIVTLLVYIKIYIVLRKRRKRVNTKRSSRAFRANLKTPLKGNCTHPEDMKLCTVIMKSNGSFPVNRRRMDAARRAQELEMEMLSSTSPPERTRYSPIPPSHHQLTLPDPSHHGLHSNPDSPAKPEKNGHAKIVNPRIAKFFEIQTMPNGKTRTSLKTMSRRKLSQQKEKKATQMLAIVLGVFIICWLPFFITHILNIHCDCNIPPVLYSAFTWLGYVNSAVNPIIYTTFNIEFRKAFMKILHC
Chain of D(3) dopamine receptor (Homo sapiens, UniProt P35462) (P35462 whole entry): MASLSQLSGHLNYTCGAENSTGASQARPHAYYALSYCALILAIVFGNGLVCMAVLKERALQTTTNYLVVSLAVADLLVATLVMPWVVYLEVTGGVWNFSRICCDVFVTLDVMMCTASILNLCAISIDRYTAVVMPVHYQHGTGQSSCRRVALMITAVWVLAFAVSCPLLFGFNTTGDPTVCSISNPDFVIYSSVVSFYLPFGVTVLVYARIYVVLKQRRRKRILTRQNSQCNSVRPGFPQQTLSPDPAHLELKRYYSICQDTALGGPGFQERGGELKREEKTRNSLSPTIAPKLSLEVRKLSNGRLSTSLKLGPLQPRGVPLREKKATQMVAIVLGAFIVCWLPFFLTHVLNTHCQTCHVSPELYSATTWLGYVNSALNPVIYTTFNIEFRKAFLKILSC
Chain of D(3) dopamine receptor (Rattus norvegicus, UniProt P19020) (P19020 whole entry): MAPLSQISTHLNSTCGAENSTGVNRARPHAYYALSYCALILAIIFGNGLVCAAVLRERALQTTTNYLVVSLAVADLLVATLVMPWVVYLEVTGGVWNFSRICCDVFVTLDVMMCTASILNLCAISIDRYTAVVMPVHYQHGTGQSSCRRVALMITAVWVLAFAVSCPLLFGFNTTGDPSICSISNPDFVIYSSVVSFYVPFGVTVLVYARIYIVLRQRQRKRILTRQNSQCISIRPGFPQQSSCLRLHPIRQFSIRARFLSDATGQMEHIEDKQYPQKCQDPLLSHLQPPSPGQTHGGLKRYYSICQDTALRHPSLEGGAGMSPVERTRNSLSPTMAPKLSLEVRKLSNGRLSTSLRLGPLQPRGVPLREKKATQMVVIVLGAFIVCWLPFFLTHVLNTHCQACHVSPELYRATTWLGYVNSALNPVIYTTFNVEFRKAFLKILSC

For `CCCN(CCN1CCN(C(=O)c2cc3ccccc3[nH]2)CC1)[C@H]1CCc2nc(N)sc2C1`, the pKi at D(3) dopamine receptor [1] is 8.74; on D(2) dopamine receptor [3], 5.97. In addition, the result in the assay with Rattus norvegicus [2] was inactive. On D(3) dopamine receptor [4], this molecule had a pEC50 of 9.59. On D(2) dopamine receptor [5], this molecule came in with a maximal effect (Emax) of 101%.
For the molecule `CCCN(CCN1CCN(C(=O)c2ccc3[nH]ccc3c2)CC1)C1CCc2nc(N)sc2C1` (racemic), the Activity result in assay [6] was “Dose-dependent effect”. Moreover, in the assay filed under Rattus norvegicus [7], the Ratio Ki worked out at 303. In addition, the pKi at D(3) dopamine receptor [1] is 8.39; at D(2) dopamine receptor [3], 5.91.
On to `CCCN(CCN1CCN(C(=O)c2ccc3[nH]ccc3c2)CC1)[C@@H]1CCc2nc(N)sc2C1`, for which the Ratio Ki in the assay filed under Rattus norvegicus [7] is 49.7. Besides, the pKi on D(3) dopamine receptor [1] is 7.28; on D(2) dopamine receptor [3] it was 5.58.
In the case of `CCCN(CCN1CCN(C(=O)c2cc3ccccc3[nH]2)CC1)C1CCc2nc(N)sc2C1` (racemic), in [6], the Activity entry is “Dose-dependent effect”. In addition, the pKi on D(3) dopamine receptor [1] was 8.34; on D(2) dopamine receptor [3], 6.07.
As to `CCCN(CCN1CCN(C(=O)c2c[nH]c3ccccc23)CC1)[C@H]1CCc2nc(N)sc2C1`, the Ratio Ki in the assay filed under Rattus norvegicus [7] amounted to 828. Moreover, the negative-log Ki (pKi) was 8.96 at D(3) dopamine receptor [1] and 6.04 at D(2) dopamine receptor [3]. Further, the pEC50 at D(2) dopamine receptor [8] is 7.06; on D(3) dopamine receptor [4], 9.06. The molecule also came in with an Emax on D(2) dopamine receptor [5] of 91.6%.
For `CCCN(CCN1CCN(c2nccc3ccccc23)CC1)[C@H]1CCc2nc(N)sc2C1`, the Ratio Ki in the assay filed under Rattus norvegicus [7] stood at 121. On D(3) dopamine receptor [4], the pEC50 was 9.09.
`CCCN(CCCCN1CCN(C(=O)c2cc3ccccc3[nH]2)CC1)C1CCc2nc(N)sc2C1` (racemic) gave a negative logarithm of the Ki (pKi) on D(3) dopamine receptor [1] of 8.76.
Regarding `CCCN(CCN1CCN(Cc2cc3ccccc3[nH]2)CC1)C1CCc2c(O)cccc2C1` (configuration not stated), in the assay listed under Rattus norvegicus [7], the Ratio Ki amounted to 33.4. Moreover, the pKi is 8.26 at D(3) dopamine receptor [1] and 6.74 at D(2) dopamine receptor [3].
As for `CCCN(CCN1CCN(C(=O)c2c[nH]c3ccccc23)CC1)[C@@H]1CCc2nc(N)sc2C1`, the Ratio Ki in the assay filed under Rattus norvegicus [7] was 27.3. Moreover, the results for the negative logarithm of the Ki (pKi) on D(3) dopamine receptor [1] and at D(2) dopamine receptor [3] were 7.32 and 5.88, respectively.
On to `CCCN(CCN1CCN(c2ccc3[nH]ccc3c2)CC1)[C@@H]1CCc2nc(N)sc2C1`, for which the Ratio Ki in the assay listed under Rattus norvegicus [7] amounted to 8.46. The pKi at D(3) dopamine receptor [1] is 7.80; on D(2) dopamine receptor [3], 6.87.
In the case of `CCCN(CCC)CCc1cccc2c1CC(=O)N2`, the result in the assay on Rattus norvegicus [9] was Active.
As to `CCCN(CCN1CCN(C(=O)c2cc3ccccc3[nH]2)CC1)[C@@H]1CCc2nc(N)sc2C1`, the pKi on D(3) dopamine receptor [1] is 7.27; at D(2) dopamine receptor [3] it was 5.59.
`O=C1O[C@H]([C@@H](O)CO)C(O)=C1O` [ASCORBIC ACID]: in assay [6], the Activity entry is “Dose-dependent effect” and the pIC50 is 4.60.
With `CCCN(CCCN1CCN(C(=O)c2cc3ccccc3[nH]2)CC1)C1CCc2nc(N)sc2C1` (racemic), in the assay filed under Rattus norvegicus [7], the Ratio Ki was found to be 334. For the same molecule, the results for the pKi on D(3) dopamine receptor [1] and on D(2) dopamine receptor [3] were 8.56 and 6.03, respectively.
Take `CCCN(CCN1CCN(Cc2ccc3[nH]ccc3c2)CC1)C1CCc2c(O)cccc2C1` (configuration not stated): the Ratio Ki in the assay listed under Rattus norvegicus [7] was 64.5. Moreover, the negative logarithm of the Ki (pKi) is 8.38 on D(3) dopamine receptor [1] and 6.57 on D(2) dopamine receptor [3].
As to `CCCN(CCN1CCN(C(=O)c2c[nH]c3ccc(O)cc23)CC1)C1CCc2nc(N)sc2C1` (configuration not stated), the Ratio Ki in the assay filed under Rattus norvegicus [7] came out at 64.2. For the same molecule, the negative logarithm of the Ki (pKi) was 7.77 on D(3) dopamine receptor [1] and 5.97 on D(2) dopamine receptor [3].
With `CCCN(CCN1CCN(c2ccc3[nH]ccc3c2)CC1)C1CCc2c(O)cccc2C1` (configuration not stated), the Ratio Ki in the assay listed under Rattus norvegicus [7] is 7.3. The negative logarithm of the Ki (pKi) on D(3) dopamine receptor [1] is 7.98; at D(2) dopamine receptor [3], 7.12.
As for `CCCN(CCN1CCN(c2ccc3[nH]ccc3c2)CC1)[C@H]1CCc2nc(N)sc2C1`, the Ratio Ki in the assay filed under Rattus norvegicus [7] turned out to be 17.8. Moreover, the negative logarithm of the Ki (pKi) on D(3) dopamine receptor [1] is 8.66; at D(2) dopamine receptor [3] it was 7.41. The outcome in the assay with Rattus norvegicus [9] was Active. Also, the pEC50 on D(2) dopamine receptor [8] was 8.53; at D(3) dopamine receptor [4] it was 8.90. Besides, the maximal effect (Emax) on D(2) dopamine receptor [5] worked out at 107%.
`CCCN(CCN1CCN(Cc2ccc3[nH]ccc3c2)CC1)C1CCc2nc(N)sc2C1` (configuration not stated): the Ratio Ki in the assay filed under Rattus norvegicus [7] turned out to be 16.4. Also, the pKi is 8.09 at D(3) dopamine receptor [1] and 6.88 at D(2) dopamine receptor [3].
Take `CCCN(CCN1CCN(C(=O)c2ccc3[nH]ccc3c2)CC1)[C@H]1CCc2nc(N)sc2C1`: the Ratio Ki in the assay filed under Rattus norvegicus [7] is 736. For the same molecule, the pKi at D(3) dopamine receptor [1] was 8.85; at D(2) dopamine receptor [3], 5.99. The result in the assay with Rattus norvegicus [2] was inactive. In addition, the pEC50 at D(2) dopamine receptor [8] was 7.15; on D(3) dopamine receptor [4], 9.25. The molecule further came in with an Emax on D(2) dopamine receptor [5] of 107%.
As for `CCCN(CCN1CCN(Cc2c[nH]c3ccccc23)CC1)C1CCc2c(O)cccc2C1` (configuration not stated), in the assay filed under Rattus norvegicus [7], the Ratio Ki is 25.6. For the same molecule, the pKi was 8.49 on D(3) dopamine receptor [1] and 7.09 at D(2) dopamine receptor [3].
Regarding `CCCN(CCN1CCN(c2ccc3[nH]ccc3c2)CC1)C1CCc2nc(N)sc2C1` (racemic), in assay [6], the Activity result is “Dose-dependent effect”. Further, the pIC50 in [6] was 4.84. For the same molecule, the Ratio Ki in the assay listed under Rattus norvegicus [7] came to 24.3. Moreover, the negative-log Ki (pKi) is 8.72 on D(3) dopamine receptor [1] and 7.33 on D(2) dopamine receptor [3].
Consider `CCCN(CCN1CCN(C(=O)c2c[nH]c3ccccc23)CC1)C1CCc2nc(N)sc2C1` (racemic), for which, in assay [6], the Activity result was “Dose-dependent effect”. In the assay filed under Rattus norvegicus [7], the Ratio Ki was 360. For the same molecule, the pKi on D(3) dopamine receptor [1] was 8.38; on D(2) dopamine receptor [3] it was 5.82.
With `CCCN(CCN1CCN(c2ccc(-c3ccccc3)cc2)CC1)[C@H]1CCc2nc(N)sc2C1`, the pEC50 was 7.48 at D(2) dopamine receptor [8] and 8.82 on D(3) dopamine receptor [4]. The same molecule yielded an Emax at D(2) dopamine receptor [5] of 104%.
